{"source": "paper PMC5014782", "about": "(Diabetes Therapy, 2016)", "key": {"[1]": {"test": "Population pharmacokinetic analysis", "type": "in vivo, human", "how_it_was_run": "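NONMEM 7.2 two-compartment model with lagged first-order absorption (lag fixed at 0.5 h) and first-order elimination. Fitted to 12,503 plasma concentrations from 2761 patients given oral doses of 1–100 mg once daily in ten Phase I–III studies; placebo excluded and first-hour samples dropped. eGFR by the MDRD formula, with a reference patient at eGFR 100 mL/min/1.73 m2. Bootstrap precision check.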"}, "[2]": {"test_system": "patients with type 2 diabetes mellitus", "test": "Exposure–response analysis for efficacy", "type": "in vivo, human", "details": "for Target of the maximal response for FPG and HbA1c obtained: after 24 weeks", "how_it_was_run": "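NONMEM population PK/PD turnover model fitted to 25,361 FPG and 22,012 HbA1c values from 4065 patients, placebo arms included, in three Phase II and four Phase III trials of ≥12 weeks. AUCss drives FPG elimination through a non-linear Emax term, and FPG changes drive HbA1c production. Steady-state baseline assumed. Covariates on Gmax include eGFR and baseline FPG. Precision checked by bootstrap.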"}, "[3]": {"test_system": "patients with type 2 diabetes mellitus", "type": "in vivo, human", "details": "24 weeks, median (2.5th, 97.5th percentile)"}, "[4]": {"test_system": "patients with type 2 diabetes mellitus", "test": "Exposure–response analysis for safety/tolerability", "type": "in vivo, human", "details": "empagliflozin therapy compared with placebo-treated patients; OR (95% CI)", "how_it_was_run": "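Logistic regression (R glm, binomial, logit link) of dichotomous patient-level adverse-event endpoints, each counted as any event during study. Endpoints: confirmed hypoglycemia (plasma glucose <3.9 mM and/or assistance required), and UTI, genital infection and volume depletion defined by 73, 89 and 8 preferred terms. Covariates enter additively with steady-state AUC relative to reference. Odds ratios computed for empagliflozin treatment.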"}, "[5]": {"test_system": "patients with type 2 diabetes mellitus", "details": "cited from earlier work; for Placebo-corrected reduction in HbA1c / Reduction in FPG: Phase III"}, "[6]": {"details": "Japanese patients with T2DM and renal impairment; subjects with renal impairment; cited from earlier work"}, "[7]": {"details": "eGFR 15 mL/min/1.73 m^2 vs reference patient with eGFR 100 mL/min/1.73 m^2"}}, "note": "Entries after “also recorded” stand apart in the source; their conditions may differ. Read-outs that look alike come from different tables or passages of the source. Marks after values point to notes of the source that are not given here.", "data": [{"smiles": "OC[C@H]1O[C@@H](c2ccc(Cl)c(Cc3ccc(O[C@H]4CCOC4)cc3)c2)[C@H](O)[C@@H](O)[C@@H]1O", "note": "[empagliflozin]", "values": [{"measurement": "Increase in typical AUCss", "setting": "[1]; [7]", "value": 88.1, "unit": "%"}, {"measurement": "Reduction in CL/F", "setting": "[1]; [7]", "value": 46.8, "unit": "%"}, {"measurement": "Increase in typical AUCss", "setting": "[1]; eGFR 30 mL/min/1.73 m^2 vs reference patient with eGFR 100 mL/min/1.73 m^2", "value": 49.2, "unit": "%"}, {"measurement": "Increase in typical AUCss", "setting": "[1]; eGFR 60 mL/min/1.73 m^2 vs reference patient with eGFR 100 mL/min/1.73 m^2", "value": 18.5, "unit": "%"}, {"measurement": "Increase in mean AUCss", "setting": "[1]; eGFR ≥60 mL/min/1.73 m^2 vs reference eGFR 100 mL/min/1.73 m^2", "value": "≤ 20", "unit": "%"}, {"measurement": "Vd/F", "setting": "[1]; human, plasma, oral", "value": 3.14, "unit": "L"}, {"measurement": "Increase in exposure (AUCss) in renal impairment", "setting": "[1]; patients with (severe) renal impairment", "value": "less than twofold increase in exposure; also recorded: increased less than twofold; also recorded: increase in exposure less than twofold"}, {"measurement": "first-order ka", "setting": "[1]; typical value given the reference covariates", "value": 0.196, "unit": "L/h"}, {"measurement": "Target of the maximal response for FPG and HbA1c obtained", "setting": "[2]; once daily dose of approximately 10 mg", "value": 80, "unit": "%"}, {"measurement": "Target of the maximal response for FPG and HbA1c obtained", "setting": "[2]; once daily dose of approximately 25 mg", "value": 90, "unit": "%"}, {"measurement": "Efficacy (effect on FPG) maintained in renal impairment", "setting": "[2]; eGFR as low as 30 mL/min/1.73 m^2", "value": "nearly half the maximal effect"}, {"measurement": "Once daily dose whose median exposure corresponds to AUC50", "setting": "[2]; once daily dose", "value": "around 3 mg"}, {"measurement": "Median change from baseline in glycated hemoglobin, Observed", "setting": "[3]; 10 mg, eGFR 30–60 mL/min/1.73 m^2 (study 10), five patients", "value": "−0.90 (−1.81, 0.12)^a"}, {"measurement": "Median change from baseline in glycated hemoglobin, Observed", "setting": "[3]; 10 mg, eGFR 45–60 mL/min/1.73 m^2 (study 10), five patients", "value": "−0.90 (−1.81, 0.12)^a"}, {"measurement": "Median change from baseline in glycated hemoglobin, Observed", "setting": "[3]; 10 mg, eGFR 60–90 mL/min/1.73 m^2 (study 10)", "value": "−0.40 (−1.70, 0.76)"}, {"measurement": "Median change from baseline in glycated hemoglobin, Observed", "setting": "[3]; 10 mg, elderly (75–85 years)", "value": "−0.65 (−2.44, 0.40)"}, {"measurement": "Median change from baseline in glycated hemoglobin, Observed", "setting": "[3]; 25 mg, eGFR 30–45 mL/min/1.73 m^2 (study 10)", "value": "−0.30 (−1.83, 1.43)"}, {"measurement": "Median change from baseline in glycated hemoglobin, Observed", "setting": "[3]; 25 mg, eGFR 30–60 mL/min/1.73 m^2 (study 10)", "value": "−0.40 (−2.00, 1.25)"}, {"measurement": "Median change from baseline in glycated hemoglobin, Observed", "setting": "[3]; 25 mg, eGFR 45–60 mL/min/1.73 m^2 (study 10)", "value": "−0.40 (−1.97, 0.88)"}, {"measurement": "Median change from baseline in glycated hemoglobin, Observed", "setting": "[3]; 25 mg, eGFR 60–90 mL/min/1.73 m^2 (study 10)", "value": "−0.70 (−1.64, 0.90)"}, {"measurement": "Median change from baseline in glycated hemoglobin, Observed", "setting": "[3]; 25 mg, elderly (75–85 years)", "value": "−0.50 (−2.03, 0.60)"}, {"measurement": "OR for UTI", "setting": "[4]", "value": "0.941 (0.687, 1.29)"}, {"measurement": "OR for genital infection", "setting": "[4]", "value": "5.08 (2.77, 9.34)"}, {"measurement": "OR for hypoglycemia", "setting": "[4]", "value": "1.11 (0.811, 1.52)"}, {"measurement": "OR for volume depletion", "setting": "[4]", "value": "1.44 (0.517, 4.01)"}, {"measurement": "Placebo-corrected reduction in HbA1c", "setting": "[5]; add-on therapy, 10 mg", "value": "−0.4% to −0.7%"}, {"measurement": "Reduction in FPG", "setting": "[5]; add-on therapy, 10 mg", "value": "−0.9 to −1.5", "unit": "mM"}, {"measurement": "Placebo-corrected reduction in HbA1c", "setting": "[5]; add-on therapy, 25 mg", "value": "−0.5% to −0.7%"}, {"measurement": "Reduction in FPG", "setting": "[5]; add-on therapy, 25 mg", "value": "−1.2 to −1.8", "unit": "mM"}, {"measurement": "Placebo-corrected reduction in HbA1c", "setting": "[5]; monotherapy, 10 mg", "value": "−0.7", "unit": "%"}, {"measurement": "Reduction in FPG", "setting": "[5]; monotherapy, 10 mg", "value": -1.7, "unit": "mM"}, {"measurement": "Placebo-corrected reduction in HbA1c", "setting": "[5]; monotherapy, 25 mg", "value": "−0.9", "unit": "%"}, {"measurement": "Reduction in FPG", "setting": "[5]; monotherapy, 25 mg", "value": -2.0, "unit": "mM"}, {"measurement": "Effect on HbA1c as add-on to existing antidiabetic therapy", "setting": "[5]; patients with T2DM and stage 2 or 3 CKD", "value": "significant reductions in HbA1c"}, {"measurement": "Effect on HbA1c", "setting": "[5]; patients with severe renal impairment (stage 4 CKD)", "value": "no reduction in HbA1c was observed"}, {"measurement": "Increase in exposure for patients with renal impairment", "setting": "[6]", "value": "less than twofold"}]}]}
